Test results taken from article PMC8232391 (Drug Design, Development and Therapy, 2021).

Legend:
[1] = Stability of stock and working standard solutions of DUV; format: physicochemical; conditions: refrigerator temperature (8°C) for 30 days
Method in brief: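 Stock solutions (1.0 mg mL–1 in acetonitrile) and working standards diluted in mobile phase were held 24 h at room temperature and 30 days refrigerated (below 10°C). They were then analysed by the HPLC-FD method against freshly spiked calibration standards.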

[2] = Stability of DUV in spiked human plasma samples; format: in vitro ADME

Stability of stock and working standard solutions [1]: stable
Time stable in spiked human plasma ([2]; autosampler storage conditions): ≥ 48 h
Time stable in spiked human plasma ([2]; room temperature on the bench): ≥ 6 h
Stability in spiked human plasma ([2]; three freeze–thaw cycles): stable
Stability in spiked human plasma ([2]; −80°C for 60 days): stable
Structure (SMILES): C[C@H](Nc1ncnc2[nH]cnc12)c1cc2cccc(Cl)c2c(=O)n1-c1ccccc1 [DUV, 8-chloro-2-phenyl-3-[(1S)-1-(7H-purin-6-ylamino)ethyl]isoquinolin-1-one]
